HNF4A DNA FP – change in binding of human HNF4 alpha to DNA. P41235. activity change, % at 10 µM. HNF4a-FITC DNA binding, fluorescence polarization, 1 h. hit rate 0.3% among 360,000; in the data active = activity change above about 30%, passing the limit was not always enough
Target sequence (P41235 whole entry, looked up): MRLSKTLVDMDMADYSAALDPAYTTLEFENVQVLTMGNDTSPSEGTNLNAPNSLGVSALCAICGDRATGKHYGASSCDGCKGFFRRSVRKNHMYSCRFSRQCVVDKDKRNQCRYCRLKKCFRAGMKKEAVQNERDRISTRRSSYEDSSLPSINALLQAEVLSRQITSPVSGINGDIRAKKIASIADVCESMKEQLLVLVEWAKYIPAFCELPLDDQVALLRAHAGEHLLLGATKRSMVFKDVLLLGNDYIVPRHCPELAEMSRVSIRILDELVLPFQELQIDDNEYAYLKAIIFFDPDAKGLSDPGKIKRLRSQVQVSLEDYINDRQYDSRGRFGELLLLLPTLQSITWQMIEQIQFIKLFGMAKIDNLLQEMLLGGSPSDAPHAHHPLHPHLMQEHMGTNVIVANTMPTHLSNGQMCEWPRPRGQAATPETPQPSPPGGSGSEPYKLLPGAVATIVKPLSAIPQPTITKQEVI
CSN deneddyl inh – blocks human CSN-mediated cullin deneddylation; hit rate 0.38% among 360,000; AID 651999; Purified CSN, SCF-Nedd8-OG deneddylation, fluorescence polarization; inhibition, % at 12.5 µM;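 active = pattern-corrected inhibition above about 35%, with an unprinted fluorescence ratio check between 0.5 and 1.5, limit read from the data, passing the limit was not always enough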;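 also: 0% = enzyme with substrate and 100% = substrate without enzyme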
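Material: purified human Csn5 enzyme expressed in HEK293T cells / Medium: Tris buffer pH 7.5, NaCl, DTT, Tween-20, trehalose, ovalbumin / Compound dosing: 12.5 µM single point / Schedule: 90 min incubation of compound, enzyme and substrate at room temperature / Signal: fluorescence polarization of the substrate / Control set: no-enzyme wells high, enzyme-with-substrate wells low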
Myeloid diff 2 – promotes myeloid progenitor differentiation. ER-HoxA9 myeloid progenitors, lysozyme-GFP differentiation, flow cytometry. calls only at 10 µM. hit rate 1% among 360,000;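 active = normalized GFP-positive differentiation at or above the plate's own cutoff, the solvent-only control mean plus 3 SD; inconclusive = no clear call, values can overlap the other calls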;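 also: cells exposed to compound for four days before flow analysis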
Granule exo inh – lytic granule exocytosis inhibition. TALL-104 LAMP-1 surface exposure, flow cytometry; cells stimulated with thapsigargin and PMA. inhibition, % at 10 µM. hit rate 0.66% among 360,000. AID 651702;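 active = inhibition above about 55%, limit read from the data; inconclusive = no clear call, values can overlap the other calls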
Numbers without * were called inactive; i = inactive; ? = inconclusive; / = no result shown; + = active, no number. Sampled rows, rich in hits. Any-hit rate of the full collection: about 2.2%.

SMILES	HNF4A DNA FP	CSN deneddyl inh	Myeloid diff 2	Granule exo inh
c1ccc(-c2onc(-c3ccco3)c2-c2ccc3[nH]ccc3c2)cc1	2	4	i	15
Cc1ccc(Cl)cc1N1CCN(S(=O)(=O)c2ccc3[nH]c(=O)c(=O)[nH]c3c2)CC1	5	29	i	-1
COc1ccc(C2=NOC(C(=O)Nc3ccc4c(c3)OCCO4)C2)c(OC)c1 (centres undefined)	2	-2	i	-5
COc1ccc(-c2c(-c3ccc(OC)nc3)c3ccccc3n2C)cc1	4	2	i	1
CCOc1ccc(Br)cc1C(=O)Nc1ccc(C(=O)NCC(C)C)cc1	4	5	+	10
Cc1nn2c(COc3ccc(NC(=O)c4ccccc4Cl)cc3)nnc2c2ccccc12	-6	-13	+	2
Cc1c(CC(=O)O)c(=O)oc2c(C)c(OCc3ccc(F)cc3Cl)ccc12	0	53*	i	-19
N#Cc1c(N)n(CCNC(=O)c2ccccc2)c2nc3ccccc3nc12	1	2	i	1
CCOc1ccc(NS(=O)(=O)c2ccc(OCC)c3ncccc23)cc1	-3	-2	+	-2
CC1CCCCC1NC(=O)CSc1nnc(CC(=O)Nc2ccccc2F)n1C (centres undefined)	2	2	i	-5
CC(C)Cn1c(N)c(C(=O)COC(=O)c2cc(-c3ccco3)nc3ccccc23)c(=O)n(C)c1=O	0	32	+	-13
CN(CCO)c1cccc2c1S(=O)(=O)N[C@H](Cc1ccccc1)CO2	3	-1	i	-5
COc1ccc(-c2cc(NC(C)=O)c3ncc(-c4cccc(C(F)(F)F)c4)n3c2)c(OC)c1	6	9	i	28
Cc1cccc(NC(=O)c2cc(-c3cc(C)cc(C)c3O)n[nH]2)c1	31*	2	i	20
COc1ccc(C2CC(c3ccncc3)=NN2c2ccc(S(N)(=O)=O)cc2)cc1 (centres undefined)	-8	-1	+	-4
COCc1cc(C)nc2sc(C(=O)N3CCN(c4ccccc4)CC3)c(N)c12	-2	-1	i	23
COc1ccc(NC(=O)c2cc(-c3ccc(C)o3)nc3ccccc23)c(OC)c1	1	1	i	11
CC(C(=O)O)N1C(=O)CSc2ncccc21 (centres undefined)	0	-2	i	0
O=C(O)CCn1c(-c2ccccn2)nc2ccccc21	-8	0	i	3
CNS(=O)(=O)c1ccc(NC(=O)c2cnn3c(C(F)F)cc(-c4ccccc4)nc23)cc1	-11	72*	i	3
CC(=O)CCc1oc2ccccc2c1-c1ccccc1	0	108	i	-28
CCCCNc1nc(NCc2ccccc2)nc2ccccc12	2	3	+	6
CCn1cc(C(=O)NCc2ccco2)c(=O)c2cc(S(=O)(=O)N3CC(C)CC(C)C3)ccc21 (centres undefined)	2	-2	+	-2
COc1ccc(NC(=O)COC(=O)c2ccc(OC)c(S(=O)(=O)N3CCCC3)c2)cc1OC	-1	3	i	1
CCOc1ccc(C(C)C)cc1S(=O)(=O)n1ccnc1C	1	73*	i	4
SMILES	HNF4A DNA FP	CSN deneddyl inh	Myeloid diff 2	Granule exo inh
O=c1ncn(-c2cccc(Cl)c2)c2ccccc12	0	-2	i	-6
CN(/N=C/c1ccncc1)c1cnn(-c2ccc(F)c(Cl)c2)c(=O)c1Cl	-2	44*	i	-2
CCCCCC/C=N/Nc1nnc(Cc2ccc(OC)c(OC)c2)c(=O)[nH]1	0	0	+	-10
O=C(/C=C/c1ccccc1)c1ccc2c3c(cccc13)CC2	-1	6	i	-4
Cc1ccc(OCC(=O)Nc2ccc3c4c(cccc24)CC3)c(C)c1	-1	5	+	-1
Cn1c(=O)c2cc(NC(=S)NC3CCCCC3)ccc2n1C/C=C/c1ccccc1	1	2	i	-3
CC1(C)Cc2nc3sc4c(SCC(=O)NCc5ccccc5)ncnc4c3cc2CO1	-2	-1	+	10
O=[N+]([O-])c1cccc(OCCCN2CCC(Cc3ccccc3)CC2)c1	2	1	i	86*
CC(C)(C)N(Cc1ccccc1)C(=O)COC(=O)c1ccc(S(=O)(=O)N2CCOCC2)cc1	2	-2	i	63*
COc1ccc(C)cc1N(CC(=O)N1CCCC1)S(C)(=O)=O	9	70*	i	-7
CCOc1ccc(OC(=O)C(CCS(C)(=O)=O)N2C(=O)c3ccccc3C2=O)cc1 (centres undefined)	0	1	+	4
COc1ccc2c(c1)OC[C@H]1[C@H]2N2C(=O)c3cc(Cl)ccc3NC(=O)[C@@]2(C)[C@H]1c1ccccc1	0	-2	i	2
O=C(NCc1ccco1)c1ccc2c(c1)N(Cc1ccc(Cl)cc1)CCS2	-1	5	i	-2
CC(C)(C)Cc1c(-c2ccc(F)cc2)nc2ccc(Cl)cn12	6	-1	i	5
CC[C@]12c3[nH]c4cc(-c5ccco5)ccc4c3CCN1C(=O)[C@@H](CC(=O)NCCCn1ccnc1)C[C@@H]2C(=O)N1CCN(C(=O)c2ccco2)CC1	0	1	i	-1
Cc1sc2nc(CSc3nc4ccccc4c(=O)n3CCCN3CCOCC3)[nH]c(=O)c2c1C	34*	17	+	-1
COc1cc(COC(=O)c2cnc(C)cn2)c(OC)cc1Br	2	0	i	-22
COC(=O)c1ccc2c(c1)NC(=O)C(N(CC(C)C)CC(C)C)S2 (centres undefined)	47*	-3	i	-2
Cc1cc(NCCCN2CCOCC2)n2nc(C)c(-c3ccccc3)c2n1	-5	-1	+	0
COc1cccc(S(=O)(=O)N(C)C[C@H]2OCc3cn(nn3)CCCC(=O)N([C@@H](C)CO)C[C@@H]2C)c1	2	-5	i	-1
CCOC(=O)Cn1nnc(-c2ccccc2)n1	0	1	i	-1
CCCCN1C[C@H](Cc2ccccc2)[C@@H](CC(=O)Nc2ccc(OC)cc2)C1=O	5	1	i	-1
CCCCc1cc(=O)oc2cc(OCC(=O)NC3CCN(Cc4ccccc4)CC3)ccc12	5	-1	+	13
CCCNC(=O)C(Cc1ccccc1)NS(=O)(=O)c1ccc2c(c1)c(=O)n(C)c(=O)n2C (centres undefined)	3	-1	i	8
CC[C@]12c3[nH]c4cc(-c5ccco5)ccc4c3CCN1C(=O)[C@@H](CC(=O)NCCCn1ccnc1)C[C@@H]2C(=O)N1CCN(C(=O)C2CC2)CC1	4	0	+	-1

Source: PubChem (several laboratories)
